One may read the inhibition as the change of the read-out against control, counted positive when it falls.

In ChEMBL document CHEMBL5696442, “Discovery of type II inhibitors of TGFβ-activated kinase 1 (TAK1) and mitogen-activated protein kinase kinase kinase kinase 2 (MAP4K2)” (J Med Chem, 2015) one finds inhibition data, which are given here for 2 molecules.

Type in all cases: cell-based
For test [1], the target named is Focal adhesion kinase 1 (Homo sapiens) (UniProt Q05397). As to the kind of experiment: Inhibition of FAK Lys1 labeling site in human A-375 cells at 0.5 uM by KiNativ Profiling analysis relative to control. Summed up:
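Live A375 melanoma cells were treated with compound at 5 or 0.5 μM, then lysed. Lysates were labeled with a lysine-reactive ATP or ADP-biotin probe. Read-out was the compound's protection of kinase labeling sites from probe labeling (KiNativ).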

Test [2] deals with Serine/threonine-protein kinase WNK1 (Homo sapiens) (UniProt Q9H4A3). The test can be described thus: Inhibition of Wnk1 ATP Loop labeling site in human A-375 cells at 0.05 uM by KiNativ Profiling analysis relative to control.
Chain of Serine/threonine-protein kinase WNK1 (Homo sapiens) (Q9H4A3 whole entry, looked up, the tested form may be a part): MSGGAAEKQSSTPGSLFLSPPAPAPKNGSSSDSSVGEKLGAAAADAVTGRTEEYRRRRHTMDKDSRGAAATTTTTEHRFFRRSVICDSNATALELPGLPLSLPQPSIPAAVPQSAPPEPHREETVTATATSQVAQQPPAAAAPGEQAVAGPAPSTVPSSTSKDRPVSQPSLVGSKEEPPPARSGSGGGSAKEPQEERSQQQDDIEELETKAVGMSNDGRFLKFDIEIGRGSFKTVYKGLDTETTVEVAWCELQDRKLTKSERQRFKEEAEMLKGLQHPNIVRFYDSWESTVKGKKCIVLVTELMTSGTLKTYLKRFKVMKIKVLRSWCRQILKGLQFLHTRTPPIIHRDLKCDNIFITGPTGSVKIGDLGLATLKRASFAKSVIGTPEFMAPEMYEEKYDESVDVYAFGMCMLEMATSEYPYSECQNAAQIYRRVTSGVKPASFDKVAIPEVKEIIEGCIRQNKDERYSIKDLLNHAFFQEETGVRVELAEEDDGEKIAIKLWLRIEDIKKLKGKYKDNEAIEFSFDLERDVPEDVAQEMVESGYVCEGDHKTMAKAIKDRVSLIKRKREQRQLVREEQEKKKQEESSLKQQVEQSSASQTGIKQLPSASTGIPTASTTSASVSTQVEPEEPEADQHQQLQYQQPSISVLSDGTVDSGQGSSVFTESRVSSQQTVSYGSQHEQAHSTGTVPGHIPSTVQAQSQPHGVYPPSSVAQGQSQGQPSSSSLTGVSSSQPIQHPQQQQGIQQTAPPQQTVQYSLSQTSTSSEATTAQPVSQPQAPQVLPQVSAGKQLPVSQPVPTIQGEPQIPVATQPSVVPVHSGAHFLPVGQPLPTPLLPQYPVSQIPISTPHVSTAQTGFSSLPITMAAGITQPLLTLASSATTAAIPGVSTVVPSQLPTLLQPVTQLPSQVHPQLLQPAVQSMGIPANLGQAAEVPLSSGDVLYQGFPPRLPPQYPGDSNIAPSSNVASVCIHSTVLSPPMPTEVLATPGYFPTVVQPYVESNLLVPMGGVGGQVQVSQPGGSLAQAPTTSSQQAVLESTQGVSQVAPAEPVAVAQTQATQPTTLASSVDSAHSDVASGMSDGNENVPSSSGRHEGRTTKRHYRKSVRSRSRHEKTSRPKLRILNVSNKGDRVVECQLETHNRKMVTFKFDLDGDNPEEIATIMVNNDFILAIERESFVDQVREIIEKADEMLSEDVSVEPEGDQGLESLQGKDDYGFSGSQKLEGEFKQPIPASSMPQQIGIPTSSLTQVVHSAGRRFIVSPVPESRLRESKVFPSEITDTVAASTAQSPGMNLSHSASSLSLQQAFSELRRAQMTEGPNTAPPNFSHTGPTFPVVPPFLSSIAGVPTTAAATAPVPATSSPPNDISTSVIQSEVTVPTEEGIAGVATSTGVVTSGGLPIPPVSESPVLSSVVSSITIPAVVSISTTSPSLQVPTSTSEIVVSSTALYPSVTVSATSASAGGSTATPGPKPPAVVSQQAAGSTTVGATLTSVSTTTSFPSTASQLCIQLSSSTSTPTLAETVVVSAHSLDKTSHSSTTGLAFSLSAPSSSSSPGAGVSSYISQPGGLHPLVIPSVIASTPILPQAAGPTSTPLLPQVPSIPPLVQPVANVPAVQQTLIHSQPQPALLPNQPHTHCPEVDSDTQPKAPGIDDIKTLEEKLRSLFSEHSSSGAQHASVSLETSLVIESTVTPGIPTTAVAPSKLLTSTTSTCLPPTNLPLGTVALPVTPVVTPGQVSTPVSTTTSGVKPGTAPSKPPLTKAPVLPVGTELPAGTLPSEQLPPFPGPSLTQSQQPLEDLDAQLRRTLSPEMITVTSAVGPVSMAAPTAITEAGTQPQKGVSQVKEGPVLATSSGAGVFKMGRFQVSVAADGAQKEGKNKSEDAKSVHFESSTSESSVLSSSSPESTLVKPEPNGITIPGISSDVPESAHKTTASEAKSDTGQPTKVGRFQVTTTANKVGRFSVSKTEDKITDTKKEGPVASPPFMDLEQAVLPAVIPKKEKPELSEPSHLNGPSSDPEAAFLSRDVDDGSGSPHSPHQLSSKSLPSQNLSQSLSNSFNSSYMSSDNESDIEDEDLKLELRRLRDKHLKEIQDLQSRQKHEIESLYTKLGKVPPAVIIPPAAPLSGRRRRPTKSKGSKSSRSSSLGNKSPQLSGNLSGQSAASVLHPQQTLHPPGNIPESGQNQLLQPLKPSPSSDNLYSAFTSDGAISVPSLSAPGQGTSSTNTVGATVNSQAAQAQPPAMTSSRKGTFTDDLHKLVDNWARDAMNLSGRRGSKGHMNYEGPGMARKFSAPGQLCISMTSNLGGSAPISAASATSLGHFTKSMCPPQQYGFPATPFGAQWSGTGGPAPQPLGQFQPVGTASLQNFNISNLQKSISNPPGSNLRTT
Test [3] has as its target Casein kinase II subunit alpha (Homo sapiens) (UniProt P68400). As to the kind of experiment: Inhibition of CK2a1 Protein Kinase Domain in human A-375 cells at 5 uM by KiNativ Profiling analysis relative to control. Summed up: (§1)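 Intact A375 melanoma cells were treated with compound at 5 or 0.5 μM, then lysed. Lysate kinases were labeled with a lysine-reactive ATP or ADP-biotin probe (KiNativ). Inhibition is read as protection of each kinase labeling site from probe labeling.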

The target of test [4] is Serine/threonine-protein kinase mTOR (Homo sapiens) (UniProt P42345). The test can be described thus: Inhibition of FRAP ATP labeling site in human A-375 cells at 0.5 uM by KiNativ Profiling analysis relative to control. Summed up: (§2)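 Live A375 melanoma cells were treated with compound at 0.5 or 5 μM, then lysed. Lysates were labeled with a lysine-reactive ATP or ADP-biotin probe. The read-out was protection of each kinase probe-labeling site from labeling, relative to control.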

In test [5] the target is Calcium/calmodulin-dependent protein kinase type 1 (Homo sapiens) (UniProt Q14012). As to the kind of experiment: Inhibition of CAMK1 alpha Lys1 labeling site in human A-375 cells at 0.5 uM by KiNativ Profiling analysis relative to control. Summed up: as §1
Chain of Calcium/calmodulin-dependent protein kinase type 1 (Homo sapiens) (Q14012 whole entry, looked up): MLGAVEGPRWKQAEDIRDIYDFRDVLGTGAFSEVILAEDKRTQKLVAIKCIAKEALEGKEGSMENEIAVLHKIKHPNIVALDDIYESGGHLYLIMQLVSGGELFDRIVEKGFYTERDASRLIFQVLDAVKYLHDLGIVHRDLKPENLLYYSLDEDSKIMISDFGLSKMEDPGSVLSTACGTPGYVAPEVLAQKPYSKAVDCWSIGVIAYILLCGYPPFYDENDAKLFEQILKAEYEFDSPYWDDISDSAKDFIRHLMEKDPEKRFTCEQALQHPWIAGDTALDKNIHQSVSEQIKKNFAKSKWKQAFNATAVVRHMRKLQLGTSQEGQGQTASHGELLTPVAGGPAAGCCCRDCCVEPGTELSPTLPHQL
In test [6] the target is T1, Mitogen-activated protein kinase kinase kinase 2 (Homo sapiens) (UniProt Q9Y2U5).
T1 sequence (whole entry): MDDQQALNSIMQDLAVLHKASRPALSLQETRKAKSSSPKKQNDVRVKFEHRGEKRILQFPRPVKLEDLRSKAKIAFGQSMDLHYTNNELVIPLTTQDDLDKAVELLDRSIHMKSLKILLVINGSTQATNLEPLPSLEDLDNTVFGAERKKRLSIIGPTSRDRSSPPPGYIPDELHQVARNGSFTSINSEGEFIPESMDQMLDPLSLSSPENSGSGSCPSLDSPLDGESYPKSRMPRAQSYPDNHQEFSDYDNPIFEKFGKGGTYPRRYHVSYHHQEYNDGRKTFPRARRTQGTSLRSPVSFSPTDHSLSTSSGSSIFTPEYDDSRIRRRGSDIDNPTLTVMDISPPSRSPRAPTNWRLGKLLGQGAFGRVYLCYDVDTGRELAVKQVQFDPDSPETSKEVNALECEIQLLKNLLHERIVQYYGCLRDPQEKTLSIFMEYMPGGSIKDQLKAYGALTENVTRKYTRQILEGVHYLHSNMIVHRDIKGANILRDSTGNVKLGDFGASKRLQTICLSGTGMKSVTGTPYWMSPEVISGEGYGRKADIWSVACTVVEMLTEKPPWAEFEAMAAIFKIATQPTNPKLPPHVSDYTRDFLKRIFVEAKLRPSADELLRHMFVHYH
As to the kind of experiment: Inhibition of MAP3K2 Lys1 labeling site harbouring ELAVKQVQFDPDSPETSKEVNALECEIQLLK in human A-375 cells at 5 uM by KiNativ Profiling analysis relative to control.

In test [7] the target is T2, Ephrin type-B receptor 4 (Homo sapiens) (UniProt P54760).
T2 sequence (whole entry): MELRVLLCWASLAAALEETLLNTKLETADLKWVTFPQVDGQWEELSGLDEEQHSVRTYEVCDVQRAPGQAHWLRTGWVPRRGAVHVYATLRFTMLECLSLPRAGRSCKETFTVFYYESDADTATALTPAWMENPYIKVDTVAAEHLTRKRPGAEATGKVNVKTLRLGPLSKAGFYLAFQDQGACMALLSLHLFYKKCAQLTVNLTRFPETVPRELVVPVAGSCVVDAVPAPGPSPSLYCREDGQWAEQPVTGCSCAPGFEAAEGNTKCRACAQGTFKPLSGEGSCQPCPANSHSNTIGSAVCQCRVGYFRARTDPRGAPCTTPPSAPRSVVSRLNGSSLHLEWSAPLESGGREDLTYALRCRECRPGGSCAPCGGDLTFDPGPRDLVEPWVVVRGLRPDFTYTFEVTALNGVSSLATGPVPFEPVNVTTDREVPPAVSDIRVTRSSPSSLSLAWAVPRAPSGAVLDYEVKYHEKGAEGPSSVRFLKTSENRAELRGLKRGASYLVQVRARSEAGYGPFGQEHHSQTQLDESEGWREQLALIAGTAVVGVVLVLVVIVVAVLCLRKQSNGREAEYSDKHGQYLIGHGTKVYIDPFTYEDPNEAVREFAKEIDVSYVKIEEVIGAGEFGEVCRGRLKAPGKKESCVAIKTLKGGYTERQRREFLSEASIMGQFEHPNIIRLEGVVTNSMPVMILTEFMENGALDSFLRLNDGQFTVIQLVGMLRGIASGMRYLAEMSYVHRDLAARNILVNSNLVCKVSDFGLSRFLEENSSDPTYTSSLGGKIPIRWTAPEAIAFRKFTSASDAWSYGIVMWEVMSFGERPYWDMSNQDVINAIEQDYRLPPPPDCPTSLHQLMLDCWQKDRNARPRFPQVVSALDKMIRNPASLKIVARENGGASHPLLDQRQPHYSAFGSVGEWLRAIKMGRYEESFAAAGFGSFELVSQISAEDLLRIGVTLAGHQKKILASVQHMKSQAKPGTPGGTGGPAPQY
The test can be described thus: Inhibition of EphB4 ACT labeling site in human A-375 cells at 5 uM by KiNativ Profiling analysis relative to control. Summed up:
as §2

Structures are written as SMILES.

Chain of Focal adhesion kinase 1 (Homo sapiens) (Q05397 2-1052 limits assumed): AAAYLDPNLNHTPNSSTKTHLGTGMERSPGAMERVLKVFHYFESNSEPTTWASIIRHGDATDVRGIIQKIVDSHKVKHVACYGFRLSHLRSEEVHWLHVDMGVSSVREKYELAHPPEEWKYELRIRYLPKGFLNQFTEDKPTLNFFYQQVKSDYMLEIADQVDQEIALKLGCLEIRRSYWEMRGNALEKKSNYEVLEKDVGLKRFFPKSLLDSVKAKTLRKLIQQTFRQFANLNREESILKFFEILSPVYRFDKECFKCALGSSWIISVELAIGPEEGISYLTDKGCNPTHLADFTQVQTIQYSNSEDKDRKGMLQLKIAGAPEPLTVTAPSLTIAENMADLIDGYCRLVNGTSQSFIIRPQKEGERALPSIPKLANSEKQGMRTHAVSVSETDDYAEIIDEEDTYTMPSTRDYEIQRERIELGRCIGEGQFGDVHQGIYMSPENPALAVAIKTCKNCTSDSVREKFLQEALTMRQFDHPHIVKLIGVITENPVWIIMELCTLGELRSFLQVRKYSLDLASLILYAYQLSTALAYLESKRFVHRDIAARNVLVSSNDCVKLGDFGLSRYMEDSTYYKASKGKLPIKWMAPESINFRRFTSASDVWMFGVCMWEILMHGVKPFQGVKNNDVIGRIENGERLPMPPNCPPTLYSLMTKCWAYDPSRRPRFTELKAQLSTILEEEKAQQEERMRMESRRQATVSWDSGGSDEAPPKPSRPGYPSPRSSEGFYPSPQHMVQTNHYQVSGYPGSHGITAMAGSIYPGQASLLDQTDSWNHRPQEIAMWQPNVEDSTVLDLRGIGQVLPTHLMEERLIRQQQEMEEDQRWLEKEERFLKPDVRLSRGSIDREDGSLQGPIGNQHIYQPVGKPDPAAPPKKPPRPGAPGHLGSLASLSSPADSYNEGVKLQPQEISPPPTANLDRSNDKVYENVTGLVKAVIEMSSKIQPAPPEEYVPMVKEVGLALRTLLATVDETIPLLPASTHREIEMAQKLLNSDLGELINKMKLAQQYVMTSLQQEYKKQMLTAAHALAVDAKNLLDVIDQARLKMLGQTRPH
Chain of Casein kinase II subunit alpha (Homo sapiens) (P68400 whole entry, looked up, the tested form may be a part): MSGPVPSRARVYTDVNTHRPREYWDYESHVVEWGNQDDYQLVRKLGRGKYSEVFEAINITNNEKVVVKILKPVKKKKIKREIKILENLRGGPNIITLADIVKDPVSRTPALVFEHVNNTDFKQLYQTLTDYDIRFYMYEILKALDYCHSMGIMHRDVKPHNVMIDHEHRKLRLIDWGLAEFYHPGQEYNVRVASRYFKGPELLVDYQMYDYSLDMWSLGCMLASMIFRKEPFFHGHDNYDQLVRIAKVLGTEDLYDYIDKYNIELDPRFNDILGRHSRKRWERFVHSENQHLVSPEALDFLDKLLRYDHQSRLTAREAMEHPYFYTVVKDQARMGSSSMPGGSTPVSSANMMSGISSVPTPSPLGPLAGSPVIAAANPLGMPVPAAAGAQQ

As to `CCN1CCN(Cc2ccc(NC(=O)c3ccc(C)c(/C=C/c4cnc5[nH]ccc5c4OC)c3)cc2C(F)(F)F)CC1`, the inhibition in test [1] was -2%; in test [2], 5%; in test [3], 1%; in test [4], 0.8%; in test [5], 37%; in test [6] it was 60.6%. In test [7], the inhibition was above 90%.
Regarding `CCN1CCN(Cc2ccc(NC(=O)c3ccc(C)c(Oc4ccnc5[nH]ccc45)c3)cc2C(F)(F)F)CC1`, the inhibition in test [1] is 9.3%; in test [2], 2.4%; in test [3], 15.4%; in test [4], -3%; in test [5] it was 69.7%; in test [6], 44.4%. In addition, the inhibition in test [7] is -4.2%.
